According to ChEMBL document CHEMBL2424622, “Development of amino-pyrimidine inhibitors of c-Jun N-terminal kinase (JNK): kinase profiling guided optimization of a 1,2,3-benzotriazole lead” (Bioorg Med Chem Lett, 2013):

Experiments:
[1] = target: T1, Serine/threonine-protein kinase STK11 (Homo sapiens) (UniProt Q15831); test: Competitive binding affinity to LKB1 (unknown origin) at 10 uM in presence of ATP relative to control
T1 sequence (whole entry): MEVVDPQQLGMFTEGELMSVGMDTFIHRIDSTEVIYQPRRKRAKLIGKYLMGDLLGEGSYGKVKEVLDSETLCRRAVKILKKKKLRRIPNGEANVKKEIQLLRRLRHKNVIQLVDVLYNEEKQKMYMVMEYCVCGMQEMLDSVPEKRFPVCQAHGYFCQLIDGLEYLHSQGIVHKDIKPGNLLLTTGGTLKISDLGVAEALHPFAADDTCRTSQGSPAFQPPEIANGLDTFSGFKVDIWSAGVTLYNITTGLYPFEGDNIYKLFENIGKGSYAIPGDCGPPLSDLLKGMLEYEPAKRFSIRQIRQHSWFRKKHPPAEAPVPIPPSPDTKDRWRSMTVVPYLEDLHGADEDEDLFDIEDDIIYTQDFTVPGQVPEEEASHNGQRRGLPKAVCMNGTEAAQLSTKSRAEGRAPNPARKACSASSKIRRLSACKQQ
In short: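 In vitro ATP-site competition binding assay, part of profiling against a diverse panel of 128 kinases. Each compound was tested at a single concentration of 10 µM. Kinome selectivity was summarized as S15 selectivity scores.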

[2] = target: Serine/threonine-protein kinase PLK3 (Homo sapiens) (UniProt Q9H4B4); test: Competitive binding affinity to PLK3 (unknown origin) at 10 uM in presence of ATP relative to control
Serine/threonine-protein kinase PLK3 (Homo sapiens), sequence (Q9H4B4 whole entry, looked up): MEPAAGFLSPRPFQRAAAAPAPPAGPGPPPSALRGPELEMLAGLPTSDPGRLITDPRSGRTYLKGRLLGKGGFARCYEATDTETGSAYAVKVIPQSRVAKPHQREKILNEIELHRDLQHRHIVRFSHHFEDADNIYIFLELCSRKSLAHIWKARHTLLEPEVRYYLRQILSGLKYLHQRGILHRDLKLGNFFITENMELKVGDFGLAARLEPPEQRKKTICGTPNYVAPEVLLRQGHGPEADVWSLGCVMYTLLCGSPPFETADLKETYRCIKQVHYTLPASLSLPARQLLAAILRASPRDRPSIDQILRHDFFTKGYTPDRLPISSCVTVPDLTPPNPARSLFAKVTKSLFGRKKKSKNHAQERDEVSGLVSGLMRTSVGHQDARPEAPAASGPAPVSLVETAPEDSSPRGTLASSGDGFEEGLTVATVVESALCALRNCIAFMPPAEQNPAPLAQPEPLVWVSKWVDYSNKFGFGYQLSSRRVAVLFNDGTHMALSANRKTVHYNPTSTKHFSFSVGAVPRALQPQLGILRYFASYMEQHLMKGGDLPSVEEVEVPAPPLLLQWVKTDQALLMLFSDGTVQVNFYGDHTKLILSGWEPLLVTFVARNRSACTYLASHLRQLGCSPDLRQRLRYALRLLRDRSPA

[3] = target: Cyclin-dependent kinase 9 (Homo sapiens) (UniProt P50750); test: Competitive binding affinity to CDK9 (unknown origin) at 10 uM in presence of ATP relative to control
Cyclin-dependent kinase 9 (Homo sapiens), sequence (P50750 whole entry, canonical isoform): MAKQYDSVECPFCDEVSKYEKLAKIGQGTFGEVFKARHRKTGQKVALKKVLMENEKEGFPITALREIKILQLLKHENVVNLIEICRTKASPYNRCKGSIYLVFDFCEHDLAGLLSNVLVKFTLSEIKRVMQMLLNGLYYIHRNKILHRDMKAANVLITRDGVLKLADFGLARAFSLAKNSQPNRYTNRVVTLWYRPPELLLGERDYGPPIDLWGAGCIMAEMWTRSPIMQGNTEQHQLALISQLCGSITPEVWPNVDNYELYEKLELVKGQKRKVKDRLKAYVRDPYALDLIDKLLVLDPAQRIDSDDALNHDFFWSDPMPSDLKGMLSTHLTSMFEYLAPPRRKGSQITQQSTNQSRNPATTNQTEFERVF

[4] = target: T2, Casein kinase I isoform alpha-like (Homo sapiens) (UniProt Q8N752); test: Competitive binding affinity to CSNK1A1L (unknown origin) at 10 uM in presence of ATP relative to control
T2 sequence (whole entry): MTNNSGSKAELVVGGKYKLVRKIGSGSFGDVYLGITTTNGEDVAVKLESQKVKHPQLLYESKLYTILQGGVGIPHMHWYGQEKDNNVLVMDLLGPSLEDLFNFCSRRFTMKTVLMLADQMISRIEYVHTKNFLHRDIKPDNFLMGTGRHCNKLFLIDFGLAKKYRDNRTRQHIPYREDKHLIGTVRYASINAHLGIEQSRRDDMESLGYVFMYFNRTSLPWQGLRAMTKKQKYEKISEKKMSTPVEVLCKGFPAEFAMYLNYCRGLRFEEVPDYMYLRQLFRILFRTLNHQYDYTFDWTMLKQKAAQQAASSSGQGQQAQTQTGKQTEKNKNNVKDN

Homo sapiens = species: Homo sapiens; test: Competitive binding affinity to EGFR L747 to S752 deletion mutant, P753S mutant (unknown origin) at 10 uM in presence of ATP relative to control
[5] = target: T3, Interleukin-1 receptor-associated kinase 3 (Homo sapiens) (UniProt Q9Y616); test: Competitive binding affinity to IRAK3 (unknown origin) at 10 uM in presence of ATP relative to control
T3 sequence (whole entry): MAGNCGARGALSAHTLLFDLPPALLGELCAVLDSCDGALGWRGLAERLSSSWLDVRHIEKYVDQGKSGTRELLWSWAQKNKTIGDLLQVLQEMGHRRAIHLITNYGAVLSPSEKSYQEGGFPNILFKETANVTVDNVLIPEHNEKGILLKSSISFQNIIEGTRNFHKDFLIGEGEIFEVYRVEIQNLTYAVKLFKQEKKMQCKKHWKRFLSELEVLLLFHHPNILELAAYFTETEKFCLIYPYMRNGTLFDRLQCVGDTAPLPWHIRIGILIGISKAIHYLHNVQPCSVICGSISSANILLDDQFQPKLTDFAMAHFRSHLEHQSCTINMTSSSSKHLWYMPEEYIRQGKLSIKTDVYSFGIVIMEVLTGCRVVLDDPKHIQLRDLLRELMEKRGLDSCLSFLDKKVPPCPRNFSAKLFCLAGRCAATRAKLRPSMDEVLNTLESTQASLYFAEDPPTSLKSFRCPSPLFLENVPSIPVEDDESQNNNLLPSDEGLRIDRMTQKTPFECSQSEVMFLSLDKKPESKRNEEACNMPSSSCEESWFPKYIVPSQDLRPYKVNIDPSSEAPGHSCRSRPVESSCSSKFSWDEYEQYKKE

[6] = target: T4, Serine/threonine-protein kinase LATS1 (Homo sapiens) (UniProt O95835); test: Competitive binding affinity to LATS1 (unknown origin) at 10 uM in presence of ATP relative to control
T4 sequence (whole entry): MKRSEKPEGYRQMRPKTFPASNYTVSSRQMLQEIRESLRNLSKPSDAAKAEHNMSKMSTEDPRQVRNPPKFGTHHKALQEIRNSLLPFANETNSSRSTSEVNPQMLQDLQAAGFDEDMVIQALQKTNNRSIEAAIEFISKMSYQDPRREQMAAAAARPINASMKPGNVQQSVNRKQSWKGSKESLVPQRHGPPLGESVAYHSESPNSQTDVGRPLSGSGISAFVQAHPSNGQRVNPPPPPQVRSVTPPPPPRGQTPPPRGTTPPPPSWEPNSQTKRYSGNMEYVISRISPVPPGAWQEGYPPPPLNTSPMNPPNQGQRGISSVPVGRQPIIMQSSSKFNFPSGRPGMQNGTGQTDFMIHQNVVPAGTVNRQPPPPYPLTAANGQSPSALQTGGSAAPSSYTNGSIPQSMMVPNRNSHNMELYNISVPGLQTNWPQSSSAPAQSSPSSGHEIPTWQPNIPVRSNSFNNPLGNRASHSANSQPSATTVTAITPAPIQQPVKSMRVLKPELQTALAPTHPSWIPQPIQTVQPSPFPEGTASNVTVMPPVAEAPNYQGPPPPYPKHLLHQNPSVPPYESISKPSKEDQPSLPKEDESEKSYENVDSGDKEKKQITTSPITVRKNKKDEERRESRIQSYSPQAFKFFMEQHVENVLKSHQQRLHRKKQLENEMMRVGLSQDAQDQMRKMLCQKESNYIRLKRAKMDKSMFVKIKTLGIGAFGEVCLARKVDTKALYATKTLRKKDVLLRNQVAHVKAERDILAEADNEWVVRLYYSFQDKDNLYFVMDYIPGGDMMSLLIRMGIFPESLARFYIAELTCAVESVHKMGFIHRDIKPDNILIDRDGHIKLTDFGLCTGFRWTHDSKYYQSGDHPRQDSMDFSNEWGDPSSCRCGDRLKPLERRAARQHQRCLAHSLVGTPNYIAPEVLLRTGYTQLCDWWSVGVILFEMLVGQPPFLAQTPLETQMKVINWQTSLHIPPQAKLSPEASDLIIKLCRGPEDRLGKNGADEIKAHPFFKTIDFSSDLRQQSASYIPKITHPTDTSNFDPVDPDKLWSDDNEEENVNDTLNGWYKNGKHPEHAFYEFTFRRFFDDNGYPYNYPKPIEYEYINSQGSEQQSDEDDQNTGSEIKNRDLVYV

inhibition [1] [%]	inhibition [2] [%]	inhibition [3] [%]	inhibition [4] [%]	inhibition (Homo sapiens) [%]	inhibition [5] [%]	inhibition [6] [%]	Structure (SMILES)
< 50	< 50	82	91	< 50	88	< 50	O[C@H]1CC[C@H](Nc2nccc(-n3ncc4ccccc43)n2)CC1
< 50	< 50	85	74	< 50	87	< 50	O[C@H]1CC[C@H](Nc2nccc(-n3ccc4ccccc43)n2)CC1
75	< 50		100	< 50			O[C@H]1CC[C@H](Nc2nccc(-c3n[nH]c4ccccc34)n2)CC1
< 50	68	96	100	< 50	85	< 50	O[C@H]1CC[C@H](Nc2nccc(-n3nnc4ccccc43)n2)CC1
